We go through three compounds from ChEMBL document CHEMBL3244026, “Synthesis of 4'- and 5'-hydroxyoxprenolol:pharmacologically active ring-hydroxylated metabolites of oxprenolol” (J Med Chem, 1979).

SMILES strings stand for the structures.

Common to all, as to assay type: tissue-based
Holding throughout (details): Trachea

The species entered for assay [1] is Cavia porcellus. Kind of assay: Antagonist activity at beta adrenergic receptor in guinea pig tracheal strips assessed as inhibition of 10^-5 M isoproterenol-induced tracheal relaxation incubated 1 hr prior to testing. The procedure, abridged: (§1)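 Guinea pig tracheal strips in 10-mL baths, precontracted with carbachol 10^-7 M. Two cumulative isoproterenol dose-response curves per strip: control, then a 1 h wash, then antagonist added 1 h before the second curve. Dose ratio is the antilog of the difference in −log molar isoproterenol ED50. Apparent K_B = [antagonist]/(dose ratio − 1), using three antagonist concentrations (Furchgott).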

Assay [2] is filed under the species Cavia porcellus. Kind of assay: Antagonist activity at beta adrenergic receptor in guinea pig tracheal strips assessed as inhibition of 10^-6 M isoproterenol-induced tracheal relaxation incubated 1 hr prior to testing. In outline: as §1
For assay [3], the species on record is Cavia porcellus. Kind of assay: Antagonist activity at beta adrenergic receptor in guinea pig tracheal strips assessed as inhibition of 10^-7 M isoproterenol-induced tracheal relaxation incubated 1 hr prior to testing. In outline:
as §1

For assay [4], the species on record is Cavia porcellus. Kind of assay: Antagonist activity at beta adrenergic receptor in guinea pig tracheal strips assessed as inhibition of isoproterenol-induced tracheal relaxation incubated 1 hr prior to testing. The procedure, abridged:
as §1

For `C=CCOc1cc(O)ccc1OCC(O)CNC(C)C` (stereo unspecified), the results for the Kb in the assay listed under Cavia porcellus [1], in the assay listed under Cavia porcellus [2] and in the assay listed under Cavia porcellus [3] were 0.122 µM, 0.0455 µM and 0.0265 µM, respectively. Moreover, the inhibition entry in the assay filed under Cavia porcellus [4] is “Dose-dependent effect”.
The matching figures for `C=CCOc1ccc(O)cc1OCC(O)CNC(C)C` (stereo unspecified): 0.101 µM, 0.0379 µM, 0.0348 µM and “Dose-dependent effect”.
In the case of `C=CCOc1ccccc1OCC(O)CNC(C)C` (stereo unspecified), the Kb in the assay filed under Cavia porcellus [2] was 0.00581 µM; in the assay filed under Cavia porcellus [3] it was 0.00261 µM. Further, the inhibition result in the assay filed under Cavia porcellus [4] is “Dose-dependent effect”.

By Kb is commonly meant the equilibrium dissociation constant of an antagonist, usually derived from a functional assay.
